# APJ antag = blocks the human apelin receptor APJ; inhibition, % at 20 µM; AID 2521; actives 0.32% (n = 330,000); CHO-K1 APJ beta-arrestin complementation, luminescence;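 active = inhibition above about 40% at 20 µM, limit read from the data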;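 note: cells challenged with 10 nM apelin-13 agonist together with compound; plate controls were apelin-13 plus DMSO wells for no effect and DMSO wells lacking apelin-13 for full effect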
# CXCR6 inh = inhibitors of human CXCR6 receptor; O00574; inhibition, % at 20 µM; CHO-K1 PathHunter CXCR6 beta-arrestin, luminescence; actives 0.36% (n = 360,000); in the data active = inhibition above about 34%, passing the limit was not always enough;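 note: antagonist mode with CXCL16 agonist at 10 nM final; 0% = 10 nM CXCL16 with DMSO and 100% = unstimulated wells without agonist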
# Target sequence (O00574 whole entry, looked up): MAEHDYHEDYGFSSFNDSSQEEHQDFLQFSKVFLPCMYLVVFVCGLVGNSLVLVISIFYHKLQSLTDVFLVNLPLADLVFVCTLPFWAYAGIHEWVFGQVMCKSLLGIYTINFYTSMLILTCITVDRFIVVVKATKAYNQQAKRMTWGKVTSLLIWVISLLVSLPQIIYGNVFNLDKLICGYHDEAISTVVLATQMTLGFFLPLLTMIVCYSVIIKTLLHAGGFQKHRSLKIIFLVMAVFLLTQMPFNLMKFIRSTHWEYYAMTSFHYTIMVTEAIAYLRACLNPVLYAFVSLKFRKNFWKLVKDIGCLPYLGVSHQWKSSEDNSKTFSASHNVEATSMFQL
# EBI2 antag = EBI2 (human) antagonism; P32249; EBI2 beta-arrestin recruitment, luminescence, 7a,25-OHC stimulated; inhibition, % at 5 µM; actives 0.81% (n = 360,000); in the data active = inhibition above about 38%;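 note: enzyme fragment complementation signal reports receptor beta-arrestin coupling in cells; 0% = agonist plus DMSO wells and 100% = wells without agonist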
# APJ ag = activates the human apelin receptor APJ; P35414; activation, % at 20 µM; CHO-K1 APJ PathHunter beta-arrestin, luminescence; 0% DMSO wells, 100% apelin; actives 0.11% (n = 330,000);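 active = activation more than six SD over the plate average, tested at 20 µM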;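 note: 0% = DMSO alone and 100% = apelin-13 at 10 nM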
#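 system = engineered CHO-K1 APJ arrestin reporter cells | input = 1000 cells per well | timing = overnight seeding, 90 min compound at 25 °C, 1 h detection | measured by = enzyme-fragment complementation luminescence | read-out = beta-arrestin recruitment to APJ as agonist activity, luminescent signal | control set = negative DMSO alone, positive Apelin-13 at 10 nM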
# CCR6 antag = blocks CCL20-driven beta-arrestin recruitment at human CCR6. inhibition, % at 20 µM. actives 0.49% (n = 340,000). P51684. CHO-K1 CCR6 PathHunter beta-arrestin, luminescence, CCL20-stimulated;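 active = compounds whose inhibition of the agonist-driven luminescence signal at 20 µM reaches about 50%, limit read from the data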;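 note: cells stimulated with CCL20 at 14 nM final; plate controls were DMSO with CCL20 for no effect and DMSO without agonist for full effect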
# Target sequence (P51684 whole entry, looked up): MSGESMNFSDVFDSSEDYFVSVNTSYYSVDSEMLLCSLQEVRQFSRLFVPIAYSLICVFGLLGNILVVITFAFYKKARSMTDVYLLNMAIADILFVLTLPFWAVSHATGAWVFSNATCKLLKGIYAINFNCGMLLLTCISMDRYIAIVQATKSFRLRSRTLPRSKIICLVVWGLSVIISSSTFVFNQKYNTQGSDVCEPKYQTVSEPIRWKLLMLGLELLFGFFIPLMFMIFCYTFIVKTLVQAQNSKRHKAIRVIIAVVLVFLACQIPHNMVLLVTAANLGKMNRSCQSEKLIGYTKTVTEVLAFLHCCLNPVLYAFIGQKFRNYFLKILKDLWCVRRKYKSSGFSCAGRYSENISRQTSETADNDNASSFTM
# m5-HT2A agonist = activates the mouse 5-HT2A serotonin receptor; P35363; CHO-K1 mHTR2A beta-arrestin complementation, luminescence; percent of 30 µM serotonin response; activation, % at 7.6 µM; actives 0.66% (n = 360,000);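 active = activation above a run cutoff, the mean activation of all tested compounds plus 3 SD, cut at about 14% in these data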;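 note: 0% = plate median of compound wells and 100% = 30 µM serotonin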
# MOR ag counter = activates human mu opioid receptor in HTR2A counterscreen. shares compounds with m5-HT2A agonist. U2OS OPRM1 beta-arrestin PathHunter, luminescence; DMSO 0%, DAMGO 9.3 µM 100%. activation, % at 9.3 µM. actives 5.3% (n = 2,300);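 active = mean activation above the mean of DMSO-only wells plus 3 SD, cut at about 0.5% in these data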
# HTR2A ag conf = confirmation of mouse HTR2A serotonin receptor agonists; actives 19% (n = 2,300); shares compounds with m5-HT2A agonist; AID 624381; CHO-K1 PathHunter beta-arrestin recruitment, luminescence; DMSO 0%, 30 µM serotonin 100%; activation, % at 7.6 µM;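 active = mean activation across triplicates above the hit threshold derived in the original primary screen, cut at about 15% in these data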
# Numbers without * were called inactive; x = no result given; ! = not confirmed by another sample. Compounds with a hit are over-represented: about 2.1% of the library has one in this group of screens.
SMILES,APJ antag,CXCR6 inh,EBI2 antag,APJ ag,CCR6 antag,m5-HT2A agonist,MOR ag counter,HTR2A ag conf
Cc1nn(CC(=O)N2CCC(C(N)=O)CC2)c(=O)c2nn(-c3ccccc3)c(C)c12,7.2,-2.8,3.4,5.3,-5.9,-3.2,x,x
CCOC(=O)CNC(=S)N(CCCN1CCCCCC1)Cc1cccs1,11.2,8.3,5.1,-2.9,20.1,6.7,x,x
Cc1ccc(NC(=O)NC(=O)COC(=O)c2ccc(O)cc2O)c(C)c1,x,-0.2,-8.2,x,x,14.9*,-0.3,-1.2
Nc1c(Cl)ncnc1N/N=C/c1ccnc2ccccc12,-0.6,-0.7,0.6,-0.9,4.1,-0.1,x,x
O=C(CSc1nnc(-c2cccs2)n1C1CC1)NC1CCS(=O)(=O)C1 (configuration not stated),0.1,3.7,-14.9,-1.3,-18.2,0.9,x,x
Cc1ccc(C(=O)NNC(=O)Cn2ccc(C(F)(F)F)n2)o1,9.4,3.4,-9.0,0.8,4.7,16.1*,-0.5,-1.3
Cn1c(Cc2cccs2)nnc1SCC(=O)Nc1ccc(F)cc1F,7.0,-2.5,-2.5,-8.0,-13.4,14.6*,-0.4,-4.0
Cc1cccc(C)c1NC(=O)c1cn(-c2ccccc2)nc1-c1ccccc1,-10.8,-2.3,-24.9,-0.7,0.6,20.8*,-0.7,10.1
COc1cccc(-n2c(=O)n(Cc3ccccc3)c(=O)c3[nH]cnc32)c1,33.6,34.3,0.7,-7.4,44.1,-2.1,x,x
CCCCc1cn([C@@H](CCCCNC(=O)OC(C)(C)C)C(=O)N2CCN(C(=O)OC(C)(C)C)CC2)nn1,-6.3,0.7,3.8,-2.6,16.3,15.7*,-0.5,-1.1
Cc1cc(C)n(/N=C/c2ccc(O)cc2)c(=O)c1C#N,-0.5,2.8,-1.2,-4.6,-3.1,20.3*,-0.6,-3.8
CCOC(=O)C1CCN(C(=O)COc2cccc(C)c2)CC1,-19.4,1.7,11.0,-6.1,9.1,3.0,x,x
CCOC(=O)c1c(O)c2c(n(Cc3ccco3)c1=O)CCCC2,-24.1,-3.0,-14.0,1.7,-9.0,15.1*,-0.4,5.6
COc1ccccc1C(=O)NCCN1CCN(c2ccccc2)CC1,14.9,4.4,7.5,-3.8,17.1,14.5*,-0.6,69.5*
CCOP(=O)(OCC)C(Nc1ccc(OC)cc1)c1ccco1 (configuration not stated),-1.1,-4.5,-7.9,-1.2,9.3,18.8*,-0.5,-3.3
CC(CNC(=O)CCCn1ncn2c(cc3occc32)c1=O)c1ccccc1 (configuration not stated),4.1,6.7,0.8,-4.1,9.1,16.3*,-0.6,-6.5
CC(NC(=O)COC(=O)c1ccccc1O)C1CC2CCC1C2 (configuration not stated),6.3,-5.4,2.9,-4.3,9.0,-3.4,x,x
Cc1ccc(C(=O)Nc2ccnc(-c3cccnc3)n2)cc1,4.2,4.5,22.9,-2.0,6.3,11.4,x,x
COc1ccccc1OCCNC(=O)C(c1ccccc1)c1ccccc1,16.5,5.0,8.2,0.4,-3.3,0.6,x,x
Cc1ccc(S(=O)(=O)N2C[C@@H]3CCCC[C@@H]3[C@@H](C)[C@H]2c2cn(Cc3ccccc3)c3ncccc23)cc1,x,10.0,26.7,x,24.7,-1.2,x,x
COc1cccc(C2N(c3cccc(Cl)c3)C(=O)C3CCCN32)c1OC (configuration not stated),-24.4,3.2,8.4,-2.4,7.6,17.5*,-0.7,1.2
CCc1ccc(C(=O)NNC(=O)c2cccc(S(=O)(=O)N3CCN(C)CC3)c2)cc1,16.9,3.4,2.0,-0.2,-12.2,0.2,x,x
CC(=O)Nc1cccc(C(=O)/C=C/c2ccc(/C=C/C(=O)c3cccc(NC(C)=O)c3)cc2)c1,-7.1,x,x,0.7,x,x,x,x
O=C(O)c1cccc2c1Cc1cc(Cl)ccc1-2,x,-6.7,-2.3,x,-4.2,0.0,x,x
COc1cccc(CNC(=O)[C@@H]2CCCN2C(=O)[C@@H]2CCCN2C(=O)OC(C)(C)C)c1,x,-7.5,-3.1,x,x,0.0,x,x
SMILES,APJ antag,CXCR6 inh,EBI2 antag,APJ ag,CCR6 antag,m5-HT2A agonist,MOR ag counter,HTR2A ag conf
FC(F)(F)c1ccccc1NC(=S)NC1CCN(Cc2ccccc2)CC1,6.9,-2.0,-2.0,-1.7,14.7,16.9*,-0.7,-4.6
CC1CC(C)CN(C(=S)Nc2ccc(OC(F)F)cc2)C1 (configuration not stated),8.9,0.1,18.6,0.7,-8.8,1.4,x,x
COc1cc(OC)c2c(-c3ccccc3)cc(=O)oc2c1C(CCN1CCN(c2ccccc2)CC1)c1ccc(N(C)C)cc1 (configuration not stated),1.0,13.7,-10.3,-3.4,7.5,16.6*,-0.8,21.6*
COc1cccc(CNC(=O)C2CCC(CNS(=O)(=O)c3cccc4cccnc34)CC2)c1 (configuration not stated),-1.5,4.3,3.5,-1.0,16.0,6.6,x,x
CCc1nc2ccc(C(=O)NCCc3ccccn3)cn2c1N(C)Cc1cccs1,x,-4.3,-2.2,x,x,-6.9,x,x
Cc1ccccc1Oc1ccc2c(c1)[C@@H]1C[C@H](N(C)C(=O)c3cccnc3)[C@H]([C@H](C)O)C(=O)N1CC2,x,-1.0,-3.2,x,x,2.8,x,x
Cc1cccc(NS(=O)(=O)c2ccc3c(c2)CCC(=O)N3)c1,-12.3,6.2,-5.9,-0.3,-3.3,16.0*!,-0.4,4.8
CN1C(=O)CC(Sc2ncccc2C(=O)O)C1=O (configuration not stated),12.1,0.7,-0.9,-6.6,13.2,15.0*,-0.5,1.5
Nc1nc(CN2CCN(c3ccccc3F)CC2)nc(Nc2ccc3c(c2)OCCO3)n1,-9.9,-4.2,-3.9,-4.1,13.4,22.5*,-0.8,35.8*
Fc1cccc(F)c1/C=N/Nc1ccccn1,-3.9,0.2,-1.8,-2.5,1.0,14.5*,-0.7,-2.5
COc1ccc(-c2cc(C(=O)N3CCCC3)no2)cc1OC,-15.4,-2.7,1.0,-3.1,16.9,22.5*,-0.5,0.6
Cc1ccc(S(=O)(=O)N2CCN(C(=O)c3ccccc3Cc3ccccc3)CC2)c(C)c1,-7.9,2.7,10.2,1.5,15.6,-1.9,x,x
CN(C)CCN1CCN(C2CN(Cc3cn(Cc4ccccc4)nn3)S(=O)(=O)C2)CC1 (configuration not stated),x,4.4,-1.2,x,x,19.6*,-0.7,-2.5

# High-throughput results deposited in PubChem BioAssay by several laboratories.
